From ChEMBL document CHEMBL4138082 (Eur J Med Chem, 2017)
Activity calls are given as the source filed them. The calls are words filed in the database; no cut-off is given here.

Tests used:
HepG2 [1] = test: Induction of apoptosis in human HepG2 cells assessed as cell population with intact mitochondrial membrane potential at 0.0625 uM measured after 48 hrs by JC-1 staining based flow cytometry (reference value: 98.51%); format: functional
Method in brief: (§1)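 HepG-2 cells were exposed 48 h to 0.0625, 0.125 or 0.25 µM or to vehicle, then washed in PBS and stained with JC-1 in the dark. Red aggregate versus green monomer fluorescence was measured by flow cytometry to give the percentages of cells with healthy versus collapsed mitochondrial membrane potential.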

HT-29 = test: Antiproliferative activity against human HT-29 cells after 72 hrs by MTT assay; format: functional, cell-based; settings: HT-29, 72 h
Method in brief: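 MTT assay. Cells were seeded and grown 24 h at 37 °C in 5% CO2, then exposed to compound or left untreated for 72 h. MTT (5 mg/mL stock) was added for 4 h and the formazan dissolved in DMSO. OD was read at 570 nm. IC50 is the concentration giving 50% growth inhibition, reported as mean ± SD of three independent experiments. Vehicle reference was 0.1% DMSO.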

[2] = Drug metabolism in human HepG2 cells assessed as NO release by measuring nitrite formation at 100 uM after 1 hr by Griess assay; format: ADME, cell-based; settings: hepg2, 1 h
Method in brief: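 HepG-2 or L-02 cells were exposed to 100 µM of each compound for 60 min and then harvested. Lysates were mixed with Griess reagent for 10 min at 37 °C and absorbance was read at 550 nm. NO release is expressed as nitrite, reported as mean ± SD of three independent experiments.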

HepG2 [3] = test: Cell cycle arrest in human HepG2 cells assessed as G2 phase accumulation at 0.0625 uM after 48 hrs by propidium iodide staining based flow cytometry (reference value: 23.38%); format: functional
Method in brief: (§2)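 HepG-2 cells were plated and grown 24 h at 37 °C, then treated 48 h at 0, 0.0625, 0.125 or 0.25 µM, with 0.1% DMSO as control. Cells were fixed overnight in 70% ethanol at 4 °C, treated with RNase A and stained with propidium iodide. DNA content was measured by flow cytometry to give cell-cycle phase distribution.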

HepG2 [4] = test: Cell cycle arrest in human HepG2 cells assessed as G1 phase accumulation at 0.25 uM after 48 hrs by propidium iodide staining based flow cytometry (reference value: 32.74%); format: functional; method in brief: as §2
HepG2 [5] = test: Cell cycle arrest in human HepG2 cells assessed as S phase accumulation at 0.25 uM after 48 hrs by propidium iodide staining based flow cytometry (reference value: 43.88%); format: functional; method in brief: as §2
HepG2 [6] = test: Cell cycle arrest in human HepG2 cells assessed as G2 phase accumulation at 0.25 uM after 48 hrs by propidium iodide staining based flow cytometry (reference value: 23.38%); format: functional; method in brief: as §2
HepG2 [7] = test: Cell cycle arrest in human HepG2 cells assessed as G1 phase accumulation at 0.0625 uM after 48 hrs in presence of hemoglobin by propidium iodide staining based flow cytometry (reference value: 52.93%); format: functional
HepG2 [8] = test: Cell cycle arrest in human HepG2 cells assessed as G2 phase accumulation at 0.0625 uM after 48 hrs in presence of hemoglobin by propidium iodide staining based flow cytometry (reference value: 10.67%); format: functional
HepG2 [9] = test: Cell cycle arrest in human HepG2 cells assessed as G1 phase accumulation at 0.125 uM after 48 hrs in presence of hemoglobin by propidium iodide staining based flow cytometry (reference value: 52.93%); format: functional
HepG2 [10] = test: Cell cycle arrest in human HepG2 cells assessed as G1 phase accumulation at 0.25 uM after 48 hrs in presence of hemoglobin by propidium iodide staining based flow cytometry (reference value: 52.93%); format: functional
HepG2 [11] = test: Induction of apoptosis in human HepG2 cells assessed as late apoptotic cells at 0.0625 uM after 48 hrs by […] based flow cytometry (reference value: 3.36%); format: functional
HepG2 [12] = test: Induction of apoptosis in human HepG2 cells assessed as necrotic cells at 0.0625 uM after 48 hrs by Annexin V-APC/7-AAD staining based flow cytometry (reference value: 2.40%); format: functional
HepG2 [13] = test: Induction of apoptosis in human HepG2 cells assessed as viable cells at 0.0625 uM after 48 hrs by Annexin V-APC/7-AAD staining based flow cytometry (reference value: 91.07%); format: functional; settings: HepG2, 48 h, read-out: Activity
HepG2 [14] = test: Induction of apoptosis in human HepG2 cells assessed as early apoptotic cells at 0.125 uM after 48 hrs by […] based flow cytometry (reference value: 3.18%); format: functional
HepG2 [15] = test: Induction of apoptosis in human HepG2 cells assessed as necrotic cells at 0.125 uM after 48 hrs by Annexin V-APC/7-AAD staining based flow cytometry (reference value: 2.40%); format: functional
HepG2 [16] = test: Induction of apoptosis in human HepG2 cells assessed as viable cells at 0.125 uM after 48 hrs by Annexin V-APC/7-AAD staining based flow cytometry (reference value: 91.07%); format: functional; settings: HepG2, 48 h, read-out: Activity
HepG2 [17] = test: Induction of apoptosis in human HepG2 cells assessed as late apoptotic cells at 0.0625 uM after 48 hrs in presence of hemoglobin by Annexin V-APC/7-AAD staining based flow cytometry (reference value: 3.36%); format: functional
HepG2 [18] = test: Induction of apoptosis in human HepG2 cells assessed as early apoptotic cells at 0.25 uM after 48 hrs in presence of hemoglobin by Annexin V-APC/7-AAD staining based flow cytometry (reference value: 3.18%); format: functional
HepG2 [19] = test: Induction of apoptosis in human HepG2 cells after 48 hrs by […]; format: functional, cell-based
HepG2 [20] = test: Induction of apoptosis in human HepG2 cells assessed as cell population with mitochondrial membrane potential loss at 0.0625 uM measured after 48 hrs by JC-1 staining based flow cytometry (reference value: 1.49%); format: functional; method in brief: as §1
HepG2 [21] = test: Induction of apoptosis in human HepG2 cells assessed as cell population with intact mitochondrial membrane potential at 0.125 uM measured after 48 hrs by JC-1 staining based flow cytometry (reference value: 98.51%); format: functional; method in brief: as §1
HepG2 [22] = test: Induction of apoptosis in human HepG2 cells assessed as cell population with mitochondrial membrane potential loss at 0.125 uM measured after 48 hrs by JC-1 staining based flow cytometry (reference value: 1.49%); format: functional; method in brief: as §1
HepG2 [23] = test: Downregulation of HO-1 expression in human HepG2 cells after 24 hrs by protein array assay; format: functional, cell-based
Method in brief: (§3)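 Lysates from HepG-2 cells treated 24 h were incubated overnight at 4 °C on a membrane array of 35 apoptosis-related proteins. A biotinylated detection antibody cocktail was then applied for 1 h at room temperature. Relative expression was read from chemiluminescent spots by densitometry.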

HepG2 [24] = test: Downregulation of HO-2 expression in human HepG2 cells after 24 hrs by protein array assay; format: functional, cell-based; method in brief: as §3
HepG2 [25] = test: Downregulation of survivin expression in human HepG2 cells after 24 hrs by protein array assay; format: functional, cell-based; method in brief: as §3
HepG2 [26] = test: Upregulation of Bax level in human HepG2 cells up to 0.25 uM after 48 hrs by Western blot method; format: functional, cell-based
HepG2 [27] = test: Upregulation of total Cyt c level in human HepG2 cells up to 0.25 uM after 48 hrs by Western blot method; format: functional, cell-based
HepG2 [28] = test: Upregulation of caspase 3 level in human HepG2 cells up to 0.25 uM after 48 hrs by Western blot method; format: functional, cell-based

Compound: C[C@H]1CCC/C=C/[C@@H]2C[C@H](OC(=O)CCCC(=O)OCCOc3no[n+]([O-])c3S(=O)(=O)c3ccccc3)C[C@H]2[C@H](OC(=O)CCCC(=O)OCCOc2no[n+]([O-])c2S(=O)(=O)c2ccccc2)/C=C/C(=O)O1
- Activity (HepG2 [1]): 83.42%
- IC50 (HT-29): 160 nM
- Drug metabolism [2]: 98.5 µM
- Activity (HepG2 [3]): 18.96%
- Activity (HepG2 [4]): 25.17%
- Activity (HepG2 [5]): 72.16%
- Activity (HepG2 [6]): 2.67%
- Activity (HepG2 [7]): 68.06%
- Activity (HepG2 [8]): 7.2%
- Activity (HepG2 [9]): 63.24%
- Activity (HepG2 [10]): 72.34%
- Activity (HepG2 [11]): 11.76%
- Activity (HepG2 [12]): 3%
- viability at 0.0625 µM (HepG2 [13]): 82.1%
- Activity (HepG2 [14]): 13.23%
- Activity (HepG2 [15]): 2.4%
- viability at 0.125 µM (HepG2 [16]): 63%
- Activity (HepG2 [17]): 6.68%
- Activity (HepG2 [18]): 8.7%
- Activity (HepG2 [19]): Dose-dependent effect
- Activity (HepG2 [20]): 16.58%
- Activity (HepG2 [21]): 64.55%
- Activity (HepG2 [22]): 35.45%
- Activity (HepG2 [23]): Active
- Activity (HepG2 [24]): Active
- Activity (HepG2 [25]): Active
- Activity (HepG2 [26]): Active
- Activity (HepG2 [27]): Active
- Activity (HepG2 [28]): Active
